What was measured:
Settings in all cases: stereoisomer not certain
UniProt Q8VGZ2 = molecular target: T1, UniProt Q8VGZ2
T1 sequence (whole entry): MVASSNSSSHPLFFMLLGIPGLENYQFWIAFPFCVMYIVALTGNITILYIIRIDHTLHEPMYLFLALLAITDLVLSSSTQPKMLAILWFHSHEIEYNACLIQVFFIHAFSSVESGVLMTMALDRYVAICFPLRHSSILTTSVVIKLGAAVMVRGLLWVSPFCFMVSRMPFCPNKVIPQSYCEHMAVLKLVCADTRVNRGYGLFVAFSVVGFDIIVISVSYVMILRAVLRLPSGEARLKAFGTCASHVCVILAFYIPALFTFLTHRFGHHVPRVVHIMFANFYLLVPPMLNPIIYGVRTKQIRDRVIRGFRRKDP
Procedure, shortened: (§1)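 Assay methods differ from source to source, frequently being transient luciferase assays in mammalian cell lines. For each receptor–molecule pair, the label responsive (active) applies when the original authors judged the measured signal statistically different from baseline, and non-responsive (inactive) applies otherwise.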

UniProt Q8VGZ7 = molecular target: T2, UniProt Q8VGZ7
T2 sequence (whole entry): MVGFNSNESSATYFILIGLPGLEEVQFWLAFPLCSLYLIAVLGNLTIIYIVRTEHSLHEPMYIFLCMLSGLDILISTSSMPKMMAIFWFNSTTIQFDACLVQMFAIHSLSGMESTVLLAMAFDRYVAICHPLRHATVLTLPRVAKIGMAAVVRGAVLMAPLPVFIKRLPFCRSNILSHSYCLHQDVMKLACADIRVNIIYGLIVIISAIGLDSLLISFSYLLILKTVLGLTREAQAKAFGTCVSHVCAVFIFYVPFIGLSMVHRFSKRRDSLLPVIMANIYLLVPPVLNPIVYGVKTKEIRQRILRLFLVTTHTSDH
Procedure, shortened: as §1

UniProt Q8VH16 = molecular target: T3, UniProt Q8VH16
T3 sequence (whole entry): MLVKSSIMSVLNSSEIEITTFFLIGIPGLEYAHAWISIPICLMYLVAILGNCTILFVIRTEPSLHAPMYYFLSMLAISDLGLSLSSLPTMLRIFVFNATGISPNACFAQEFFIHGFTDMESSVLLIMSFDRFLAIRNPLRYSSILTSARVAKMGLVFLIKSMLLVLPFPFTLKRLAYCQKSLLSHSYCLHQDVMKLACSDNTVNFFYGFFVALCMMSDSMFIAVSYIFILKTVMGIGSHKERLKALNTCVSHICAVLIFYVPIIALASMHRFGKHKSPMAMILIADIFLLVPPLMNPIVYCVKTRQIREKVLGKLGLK
Procedure, shortened: as §1

UniProt Q8VH20 = molecular target: T4, UniProt Q8VH20
T4 sequence (whole entry): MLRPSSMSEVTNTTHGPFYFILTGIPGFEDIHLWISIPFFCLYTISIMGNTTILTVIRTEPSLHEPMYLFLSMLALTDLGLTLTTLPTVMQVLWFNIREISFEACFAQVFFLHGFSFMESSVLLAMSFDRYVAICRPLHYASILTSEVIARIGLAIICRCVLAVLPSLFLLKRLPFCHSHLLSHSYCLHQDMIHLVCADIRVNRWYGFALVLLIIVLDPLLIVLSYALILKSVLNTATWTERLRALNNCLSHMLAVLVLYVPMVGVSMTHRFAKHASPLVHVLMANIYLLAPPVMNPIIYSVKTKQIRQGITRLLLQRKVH
Procedure, shortened: as §1

UniProt Q8VH21 = molecular target: T5, UniProt Q8VH21
T5 sequence (whole entry): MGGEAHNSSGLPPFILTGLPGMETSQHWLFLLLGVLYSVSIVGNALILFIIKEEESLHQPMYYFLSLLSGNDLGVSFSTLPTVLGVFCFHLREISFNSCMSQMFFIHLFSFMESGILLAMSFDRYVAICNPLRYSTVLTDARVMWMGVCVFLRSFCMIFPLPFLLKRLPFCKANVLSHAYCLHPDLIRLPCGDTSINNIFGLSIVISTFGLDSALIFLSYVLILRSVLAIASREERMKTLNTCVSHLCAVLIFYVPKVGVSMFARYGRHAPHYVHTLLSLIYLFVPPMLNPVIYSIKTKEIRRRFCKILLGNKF
Procedure, shortened: as §1

UniProt Q920P1 = molecular target: T6, UniProt Q920P1
T6 sequence (whole entry): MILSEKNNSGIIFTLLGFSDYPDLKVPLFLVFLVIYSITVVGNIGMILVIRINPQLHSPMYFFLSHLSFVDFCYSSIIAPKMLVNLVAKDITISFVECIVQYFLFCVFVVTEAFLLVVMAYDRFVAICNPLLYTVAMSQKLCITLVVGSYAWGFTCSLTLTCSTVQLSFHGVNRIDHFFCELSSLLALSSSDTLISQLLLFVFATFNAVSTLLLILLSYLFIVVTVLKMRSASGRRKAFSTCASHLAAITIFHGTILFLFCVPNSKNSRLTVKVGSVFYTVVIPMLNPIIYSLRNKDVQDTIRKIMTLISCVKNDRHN
Procedure, shortened: as §1

UniProt Q8VH18 = molecular target: T7, UniProt Q8VH18
T7 sequence (whole entry): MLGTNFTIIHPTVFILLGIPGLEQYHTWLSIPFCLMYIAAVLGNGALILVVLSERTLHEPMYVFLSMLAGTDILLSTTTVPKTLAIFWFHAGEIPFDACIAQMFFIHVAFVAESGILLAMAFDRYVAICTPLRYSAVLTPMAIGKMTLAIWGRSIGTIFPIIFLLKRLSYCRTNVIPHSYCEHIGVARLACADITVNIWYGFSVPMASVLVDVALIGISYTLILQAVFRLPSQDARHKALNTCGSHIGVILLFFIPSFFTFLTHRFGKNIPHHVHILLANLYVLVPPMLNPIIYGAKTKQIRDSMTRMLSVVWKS
Procedure, shortened: as §1

Measured: odorant receptor agonist call

C=C1C2CCC(C2)C1(C)C (configuration not stated)
inactive: UniProt Q8VGZ2 | UniProt Q8VGZ7 | UniProt Q8VH16 | UniProt Q8VH20 | UniProt Q8VH21

CCCCCCCCCCCO
inactive: UniProt Q8VGZ2 | UniProt Q8VGZ7 | UniProt Q8VH16 | UniProt Q8VH20 | UniProt Q8VH21

CCCCCCCCOC=O
inactive: UniProt Q8VGZ2 | UniProt Q8VGZ7 | UniProt Q8VH16 | UniProt Q8VH20 | UniProt Q8VH21

CCc1nccnc1CC
inactive: UniProt Q8VGZ2 | UniProt Q8VGZ7 | UniProt Q8VH16 | UniProt Q8VH20 | UniProt Q8VH21

CCCCCC(C=O)=Cc1ccccc1
inactive: UniProt Q8VGZ2 | UniProt Q8VGZ7 | UniProt Q8VH16 | UniProt Q8VH20 | UniProt Q8VH21

C=CCc1ccc(OCC)c(OC)c1
inactive: UniProt Q920P1

OCCc1ccccc1
inactive: UniProt Q8VGZ2 | UniProt Q8VGZ7 | UniProt Q8VH16 | UniProt Q8VH20 | UniProt Q8VH21

CCCCCCC(=O)OCCCC
inactive: UniProt Q8VGZ2 | UniProt Q8VGZ7 | UniProt Q8VH16 | UniProt Q8VH20 | UniProt Q8VH21

CC(=O)OCCc1ccccc1
inactive: UniProt Q8VGZ2 | UniProt Q8VGZ7 | UniProt Q8VH16 | UniProt Q8VH20 | UniProt Q8VH21

Cc1ccc2c(c1)OCC(=O)CO2
inactive: UniProt Q8VGZ2 | UniProt Q8VGZ7 | UniProt Q8VH16 | UniProt Q8VH20 | UniProt Q8VH21

COC(OC)c1ccccc1
inactive: UniProt Q8VGZ2 | UniProt Q8VGZ7 | UniProt Q8VH16 | UniProt Q8VH20 | UniProt Q8VH21

CCCCCCC(C=O)=Cc1ccccc1
inactive: UniProt Q8VGZ2 | UniProt Q8VGZ7 | UniProt Q8VH16 | UniProt Q8VH20 | UniProt Q8VH21

CCCCOC(=O)CCC
inactive: UniProt Q8VH18

CCc1occc(=O)c1O
inactive: UniProt Q8VGZ2 | UniProt Q8VGZ7 | UniProt Q8VH16 | UniProt Q8VH20 | UniProt Q8VH21

C=C(C)C1CCC2(C)OC2C1 (configuration not stated)
inactive: UniProt Q8VGZ2 | UniProt Q8VGZ7 | UniProt Q8VH16 | UniProt Q8VH20 | UniProt Q8VH21

CC=CC(=O)C1=C(C)CCCC1(C)C
inactive: UniProt Q8VGZ2 | UniProt Q8VGZ7 | UniProt Q8VH16 | UniProt Q8VH20 | UniProt Q8VH21

Cc1occc1SSc1ccoc1C
inactive: UniProt Q8VGZ2 | UniProt Q8VGZ7 | UniProt Q8VH16 | UniProt Q8VH20 | UniProt Q8VH21

CCCO
inactive: UniProt Q8VGZ2 | UniProt Q8VGZ7 | UniProt Q8VH16 | UniProt Q8VH20 | UniProt Q8VH21

CCCCCCCOC(=O)C(C)C
inactive: UniProt Q8VGZ2 | UniProt Q8VGZ7 | UniProt Q8VH16 | UniProt Q8VH20 | UniProt Q8VH21

CCC=CCCC=CC=O
inactive: UniProt Q8VGZ2 | UniProt Q8VGZ7 | UniProt Q8VH16 | UniProt Q8VH20 | UniProt Q8VH21

Source: the M2OR odorant receptor database
